Values belong to the compound of their own block, whether it stands above or below them.
Key:
[1] = test system: advanced malignant solid tumors; test: Preliminary antitumor activity; format: in vivo, human; settings: 11 of 17 evaluable patients who had a target lesion
[2] = cited from earlier work
[3] = Plasma pharmacokinetics of axitinib; format: in vivo, human
[4] = Treatment-related laboratory abnormalities, phase I Study 1 and Study 2; format: in vivo, human; settings: treatment-related laboratory abnormality; pooled; N = 18
Method in brief: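 Laboratory abnormalities were pooled across 18 Japanese patients with solid tumours from two studies. Patients took the oral test compound in the fed state: 5 mg BID continuous dosing, preceded by single doses in some patients (5 mg; or 5, 7 and 10 mg in Study 2). Dose could be raised to 7 then 10 mg BID, or cut to 3 or 2 mg BID for toxicity.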

thyroid gland = test: Thyroid function tests; format: in vivo, human; settings: two studies, 18 patients
Method in brief: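 Study 1 measured TSH weekly in cycle 1, then every 2 weeks. Study 2 determined anti-TPO and antithyroglobulin antibody titres at screening, and measured TSH, free T3, free T4 and thyroglobulin weekly in cycle 1, then every 2 weeks. Study 2 also measured total cholesterol and CPK, monitored thyroid tests at every visit, and gave thyroid hormone replacement according to TSH to keep patients euthyroid.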

[5] = Treatment-related adverse events; format: in vivo, human
Method in brief: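 Adverse events were graded by CTCAE version 3.0 throughout both studies in 18 Japanese patients on the oral test compound, taken in the fed state. Study 1 gave 5 mg BID continuously, six patients first receiving a single 5-mg dose. Study 2 gave single 5-, 7- and 10-mg doses, then 5 mg BID. Titration was to 7 then 10 mg BID; reduction was to 3 or 2 mg BID.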

[6] = cited from earlier work; remark: listed apart in the source
[7] = cited from earlier work; remark: listed apart in the source
[8] = Study 2 (N = 6), four patients received thyroid hormone replacement therapy
[9] = treatment-related, pooled, N = 18

- AUC ([3]; human, plasma, oral, 5 mg): 138 ng·h/mL
- Tmax ([3]; human, plasma, oral, 5 mg): 4.04 h
- half-life ([3]; human, plasma, oral, 10 mg): 4.8 to 5.9 h
- Time after administration at which plasma concentration reached maximum (Cmax) ([3]; single dose 5, 7, 10 mg, Study 2): ~ 4 h
- Dose linearity of plasma pharmacokinetics ([3]; single dosing of 5 mg, 7 mg and 10 mg): generally linear
- ALP increased, all grades [4]: 4 (22) n (%)
- Blood glucose increased, all grades [4]: 5 (28) n (%)
- Blood glucose increased, grade 3/4 [4]: 0 n (%)
- Hematuria, all grades [4]: 7 (39) n (%)
- Lipase increased, all grades [4]: 6 (33) n (%)
- Lipase increased, grade 3/4 [4]: 0 n (%)
- Lymphocyte count decreased, all grades [4]: 1 (6) n (%)
- Lymphocyte count decreased, grade 3/4 [4]: 0 n (%)
- Neutrophil count decreased, all grades [4]: 3 (17) n (%)
- Neutrophil count decreased, grade 3/4 [4]: 1 (6) n (%)
- Platelet count decreased, all grades [4]: 6 (33) n (%)
- Platelet count decreased, grade 3/4 [4]: 0 n (%)
- Proteinuria, all grades [4]: 9 (50) n (%)
- TSH decreased, all grades [4]: 4 (22) n (%)
- TSH increased, all grades [4]: 13 (72) n (%)
- Patients with elevation of TSH above the upper limit of normal range (thyroid gland): 89%
SMILES: CNC(=O)c1ccccc1Sc1ccc2c(/C=C/c3ccccn3)n[nH]c2c1 [axitinib, Axitinib]
- Evaluable patients with a reduction in tumor size [1]: 65%
- Hemoglobin change in treated patients [2]: Elevation of hemoglobin
- AST increased, all grades [4]: 4 (22) n (%)
- Grade 3/4 fatigue, patients ([5]; 18 patients): 28%
- Grade 3/4 hypertension, patients ([5]; 18 patients): 33%
- Grade 3/4 fatigue, patients ([5]; Study 1): 42%
- Treatment-related fatigue, all grades ([5]; Study 1 (N = 12)): 10 (83) n (%)
- Treatment-related fatigue, grade 3/4 ([5]; Study 1 (N = 12)): 5 (42) n (%)
- Treatment-related fatigue, all grades [5, 8]: 5 (83) n (%)
- Treatment-related fatigue, grade 3/4 [5, 8]: 0 n (%)
- Anorexia, patients ([5]; treatment-related, 18 patients): 72%
- Diarrhea, patients ([5]; treatment-related, 18 patients): 67%
- Hand–foot syndrome, patients ([5]; treatment-related, 18 patients): 67%
- Hypertension, patients ([5]; treatment-related, 18 patients): 61%
- Fatigue, all grades ([5]; treatment-related, pooled Study 1 and Study 2, N = 18): 15 (83) n (%)
- Anorexia, all grades [5, 9]: 13 (72) n (%)
- Constipation, all grades [5, 9]: 7 (39) n (%)
- Diarrhea, all grades [5, 9]: 12 (67) n (%)
- Epistaxis, all grades [5, 9]: 5 (28) n (%)
- Hand–foot syndrome, all grades [5, 9]: 12 (67) n (%)
- Hand–foot syndrome, grade 3/4 [5, 9]: 1 (6) n (%)
- Headache, all grades [5, 9]: 4 (22) n (%)
- Hoarseness, all grades [5, 9]: 9 (50) n (%)
- Hypertension, all grades [5, 9]: 11 (61) n (%)
- Nausea, all grades [5, 9]: 4 (22) n (%)
- Rash, all grades [5, 9]: 6 (33) n (%)
- Stomatitis, all grades [5, 9]: 10 (56) n (%)
- Fatigue (all grades), patients ([5]; treatment-related, two studies, 18 patients): 83%
- Anemia ([5]; two phase I studies): not reported as an adverse event
- Plasma exposure, fed state versus shorter fasting durations ([6]; 2 h before and 2 h after dosing, and 1 h before and 1 h after dosing): no difference in exposure
- Plasma exposure, fed state versus overnight fasting state ([6]; Western healthy volunteers): lower plasma exposure

SMILES: CCN(CC)CCNC(=O)c1c(C)[nH]c(/C=C2\C(=O)Nc3ccc(F)cc32)c1C [sunitinib]
- Hypothyroidism and thyroid dysfunction, patients [7]: 36–85%
- Hemoglobin change in treated patients [2]: Elevation of hemoglobin

SMILES: CNC(=O)c1cc(Oc2ccc(NC(=O)Nc3ccc(Cl)c(C(F)(F)F)c3)cc2)ccn1 [sorafenib]
- Hypothyroidism and thyroid dysfunction, patients [7]: ~ 20%
- Hemoglobin change in treated patients [2]: Elevation of hemoglobin

— publication PMC3348450 (Investigational New Drugs, 2011)
